Shown are actives, neighbours in structure and some others; about 3.4% of the full set was active somewhere.
MIN6 prolif – MIN6 beta-cell proliferation induction; MIN6 cells proliferation, ATPlite luminescence, 48 h; cells starved in 0.2% serum; 100% = growth in 10% serum; proliferation, % at 10 µM; 0.29% of 330,000 active; AID 2380;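 active = compounds whose signal lies at least 3.5 SD above the mean of all wells on their plate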
HTR2A ag – activates the mouse 5-HT2A serotonin receptor. CHO-K1 mHTR2A beta-arrestin complementation, luminescence; percent of 30 µM serotonin response. activation, % at 7.6 µM. 0.66% of 360,000 active. AID 624169;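 active = activation above a run cutoff, the mean activation of all tested compounds plus 3 SD, cut at about 14% in these data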
TMEM16A inh – inhibitors of mouse TMEM16A calcium-activated chloride channel | Q8BHY3 | HEK293 TMEM16A/YFP iodide influx fluorescence, ionomycin | normalized B-score (activity score, 25-100; higher = stronger inhibition) at 10 µM | 1.2% of 310,000 active | AID 588511;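 active = ratio plate-corrected score three or more library SD toward inhibition, starting fluorescence score within five deviations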;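 also: score derived from kinetic fluorescence span divided by baseline fluorescence per well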
TMEM16A act – activates or potentiates the mouse TMEM16A chloride channel; Q8BHY3; 0.3% of 340,000 active; HEK293 TMEM16A/YFP-H148Q/I152L, iodide quench fluorescence; active compounds read low; AID 623877; B-score at 10 µM;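 active = fluorescence-ratio B-score plate-corrected deviation score at least 3 library SD below zero, with starting fluorescence score within 5 deviations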;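 also: channel opened by trigger with iodide after compound preincubation; score built on the fluorescence ratio of max minus min over baseline; more negative score means more quench and so TMEM16A activation or potentiation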
MC4R antagonist – human MC4R antagonism in cAMP assay; MC4R-expressing cells, MTII-stimulated cAMP, LANCE TR-FRET; P32245; AID 540295; 0.48% of 360,000 active; inhibition, % at 6.5 µM;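 active = inhibition above its plate's cutoff, the mean of tested wells on that plate plus 3 SD, cut at about 29% in these data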
Target sequence (P32245 whole entry, looked up): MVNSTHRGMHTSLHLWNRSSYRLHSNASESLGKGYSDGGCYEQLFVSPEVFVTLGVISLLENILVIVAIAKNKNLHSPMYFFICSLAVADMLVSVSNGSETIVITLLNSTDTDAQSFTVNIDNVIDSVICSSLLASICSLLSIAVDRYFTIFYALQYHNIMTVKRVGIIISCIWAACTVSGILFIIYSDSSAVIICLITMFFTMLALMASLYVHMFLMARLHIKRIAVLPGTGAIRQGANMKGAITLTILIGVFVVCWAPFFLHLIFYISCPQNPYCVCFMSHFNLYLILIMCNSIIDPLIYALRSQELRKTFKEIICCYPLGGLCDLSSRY
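Assay system: U2OS-MC4R stable cell line; Also added: Melanotan II; Technique: Eu-cAMP/anti-cAMP TR-FRET, emission 671 nm; Times: 30-min compound, 1-h challenge, 1-h detection, room temperature.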
MC4R barr agon – activates human MC4R beta-arrestin recruitment; activation, % at 8.9 µM; 0.98% of 360,000 active; P32245; U2OS MC4R beta-arrestin complementation, luminescence; percent of melanotan II response, DMSO zero;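 active = activation above a per-plate cutoff, the mean activation of sample wells on that plate plus 3 SD, cut at about 8% in these data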
MOR ag counter – activates human mu opioid receptor in HTR2A counterscreen | shares compounds with HTR2A ag | U2OS OPRM1 beta-arrestin PathHunter, luminescence; DMSO 0%, DAMGO 9.3 µM 100% | activation, % at 9.3 µM | 5.3% of 2,300 active | AID 624380;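 active = mean activation above the mean of DMSO-only wells plus 3 SD, cut at about 0.5% in these data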
HTR2A ag conf – confirmation of mouse HTR2A serotonin receptor agonists | shares compounds with HTR2A ag | CHO-K1 PathHunter beta-arrestin recruitment, luminescence; DMSO 0%, 30 µM serotonin 100% | activation, % at 7.6 µM | 19% of 2,300 active;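 active = mean activation across triplicates above the hit threshold derived in the original primary screen, cut at about 15% in these data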
Numbers stand for hits; i = inactive; nt = no result given.

SMILES	MIN6 prolif	HTR2A ag	TMEM16A inh	TMEM16A act	MC4R antagonist	MC4R barr agon	MOR ag counter	HTR2A ag conf
O=C(Cc1ccccc1)NCC(=O)N/N=C/c1ccc([N+](=O)[O-])s1	i	18	i	i	i	i	i	i
O=C(Nc1ccccc1)C1Cc2c(-c3ccc(Cl)cc3)ccnc2O1 (centres undefined)	nt	i	nt	nt	i	i	nt	nt
O=C(COC(=O)c1ccco1)Nc1ccc(N2CCOCC2)cc1	i	17.2	nt	i	i	i	i	i
Cc1cccn2c(=O)nc(SCC(=O)NCc3ccccc3)nc12	i	15	i	i	i	i	i	i
CN(CC1COc2ccccc2O1)C(=S)Nc1ccccc1 (centres undefined)	i	i	i	i	i	i	nt	nt
Fc1cccc(Cl)c1C1SCc2nc3ccccc3n21 (centres undefined)	nt	i	nt	nt	nt	nt	nt	nt
CCOc1cc(C(=O)NCC(=O)N/N=C/c2sccc2C)cc(OCC)c1OCC	i	17	i	i	i	i	i	i
CCOC(=O)C1=CCN(Cc2ccccc2)CC1	i	18.6	i	i	i	i	i	80.1
CCN(CC)C(=O)c1cccc(-c2csc(C(NC(C)=O)c3cccc(OC)c3)n2)c1 (centres undefined)	nt	i	nt	nt	i	i	nt	nt
Cc1cccc(NC(=O)CSc2nnc(-c3ccco3)n2CC2CCCO2)n1 (centres undefined)	i	15	i	i	i	i	i	i
CC(=O)/C=C\c1ccc(OC(=O)c2cccnc2)cc1	i	i	i	i	i	i	nt	nt
Cc1csc2c(N3CCN(C(=O)Nc4ccccc4)CC3)ncnc12	i	21.2	25	i	i	i	i	i
COCCN(C(=O)COC(=O)Cc1c[nH]c2ccccc12)c1c(N)n(Cc2ccccc2)c(=O)[nH]c1=O	i	i	i	i	i	i	nt	nt
O=[N+]([O-])c1ccc(OCC(O)CN2CCN(c3ccccc3F)CC2)cc1 (centres undefined)	i	20	i	i	i	i	i	46
O=C(CSc1n[nH]c(-c2ccccn2)n1)Nc1ccccc1	i	15	i	i	i	i	i	i
COc1ccc(CN(C)c2ncnc(N)n2)cc1	i	19	i	i	i	i	i	i
O=C(Nc1ccccc1)C1CC2CCC1C2 (centres undefined)	i	i	i	i	i	i	nt	nt
Cc1ccc(F)c(C(=O)N2CCCC(C)(C(=O)NS(=O)(=O)C3CC3)C2)c1F (centres undefined)	nt	i	nt	nt	i	i	nt	nt
CCCS(=O)(=O)NC(=O)C1(C)CCN1C(=O)Cc1ccc(-c2ccccc2)cc1 (centres undefined)	nt	17	nt	nt	i	i	i	i
CC(=O)c1ccc(OCCCOc2cccc3cccnc23)cc1	i	i	i	i	i	i	nt	nt
Cc1ccccc1NC(=S)N(CCCN1CCCCC1)Cc1ccco1	i	i	i	i	i	i	nt	nt
CC(C)/C=C1\CCCCC1N(C)C(=O)NC(C)C (centres undefined)	i	28	i	i	i	i	i	i
Cc1nc2c(nnn2Cc2c(Cl)cccc2Cl)c(=O)[nH]1	i	18.6	i	i	i	i	i	i
COc1ccc(NC(=O)C2CCN(S(=O)(=O)c3cccc4cccnc34)CC2)cc1OC	i	17	i	i	i	i	i	i
Cc1ccc(-c2ccc(CN3C(C)C(=O)N(Cc4cn(Cc5ccco5)nn4)CCS3(=O)=O)cc2)cc1 (centres undefined)	nt	18	nt	nt	i	i	i	i

Bioassay records deposited in PubChem BioAssay by several laboratories.
